# Assay results from ChEMBL document CHEMBL3526081 (Drug Metab Dispos, 2011).
# Tests used:
# Liver microsome [1] = assay: Drug metabolism in human liver microsomes assessed as 1alpha-hydroxylcinobufagin formation at 100 uM at 37 degC after 30 mins by UFLC-ESI-MS analysis in presence of 10 uM quinidine CYP2D6 inhibitor; type: ADME; settings: 0.5 h
# In short: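 Pooled human liver microsomes (10 donors, both sexes) in 100 mM potassium phosphate pH 7.4 were incubated with CB and a selective P450 inhibitor. Reaction was started with NADPH-generating system after 3 min preincubation at 37°C and stopped with ice-cold acetonitrile. Hydroxylated products were quantified by UFLC-DAD at 294 nm; three experiments in duplicate.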
# Liver microsome [2] = assay: Drug metabolism in beagle dog liver microsomes assessed as 5beta-hydroxylcinobufagin formation at 100 uM at 37 degC after 30 mins by UFLC-ESI-MS analysis in presence of NADPH-generating system; type: ADME, Canis lupus familiaris; settings: 0.5 h
# In short: (§1)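 Liver microsomes (0.3 mg protein/ml) incubated with 100 µM substrate at 37°C for 30 min, in 100 mM potassium phosphate pH 7.4 with NADPH-generating system (1 mM NADP+, 10 mM glucose 6-phosphate, 1 unit/ml G6PDH, 4 mM MgCl2). Acetonitrile ≤1% final. Stopped with ice-cold acetonitrile and centrifuged. Metabolites identified by UFLC-ESI-MS and quantified by UFLC-DAD at 294 nm against authentic standard curves.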
# Liver microsome [3] = assay: Drug metabolism in human liver microsomes assessed as 5beta-hydroxylcinobufaginn formation per mg of protein at 100 uM […] by UFLC-ESI-MS analysis; type: ADME; settings: 0.5 h
# Liver microsome [4] = assay: Drug metabolism in human liver microsomes assessed as 1alpha-hydroxylcinobufagin formation at 100 uM at 37 degC after 30 mins […] in presence of 10 uM sulfaphenazole CYP2C9 inhibitor; type: ADME; settings: 0.5 h
# Liver microsome [5] = assay: Drug metabolism in human liver microsomes assessed as 5beta-hydroxylcinobufagin formation at 100 uM at 37 degC after 30 mins by UFLC-ESI-MS analysis in presence of NADPH-generating system; type: ADME; settings: 0.5 h
# In short: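 CB (100 µM; acetonitrile ≤1% final) was incubated with pooled HLM (0.3 mg/ml) plus NADPH-generating system (1 mM NADP+, 10 mM glucose 6-phosphate, 1 unit/ml G6PDH, 4 mM MgCl2) in pH 7.4 phosphate buffer at 37°C for 30 min. Products were identified by UFLC-ESI-MS and quantified by UFLC-DAD at 294 nm.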
# Liver microsome [6] = assay: Drug metabolism in beagle dog liver microsomes assessed as 5beta-hydroxylcinobufaginn formation at 100 uM at 37 degC after 30 mins by UFLC-ESI-MS analysis; type: ADME, Canis lupus familiaris; settings: 0.5 h, read-out: Km(app); in short: as §1
# [7] = Ratio of Vmax/Km in Colony-bred Chinese Bama minipig liver microsomes assessed as 5beta-hydroxylcinobufaginn formation at 100 uM […] by UFLC-ESI-MS analysis; type: ADME, Sus scrofa; settings: pig, 0.5 h
# Liver = assay: Ratio of Vmax/Km in Swiss-Hauschka (ICR) mouse liver microsomes assessed as 1alpha-hydroxylcinobufagin formation at 100 uM […] by UFLC-ESI-MS analysis; type: ADME; settings: 0.5 h
structure (smiles),measurement,setting,value
CC(=O)O[C@H]1[C@H]2O[C@]23[C@@H]2CC[C@@H]4C[C@@H](O)CC[C@]4(C)[C@H]2CC[C@]3(C)[C@H]1c1ccc(=O)oc1 [CINOBUFAGIN],Drug metabolism,Liver microsome [1],metabolite_detected
same,Drug metabolism,Liver microsome [2],metabolite_detected
same,Vmax,Liver microsome [3],1.17 nmol/min/mg
same,Drug metabolism,Liver microsome [4],metabolite_detected
same,Drug metabolism,Liver microsome [5],metabolite_detected
same,Km,Liver microsome [6],3.4 µM
same,Vmax/Km,[7],54.6 µL/mg/min
same,Vmax/Km,Liver,595 µL/mg/min
